Data on nine compounds can be found in ChEMBL document CHEMBL1127797, “Synthesis of oxadiazolidinedione derivatives as quisqualic acid analogues and their evaluation at a quisqualate-sensitized site in the rat hippocampus” (J Med Chem, 1994).

As a reminder, the pIC50 is the IC50 on a negative log10 scale, so that one unit is a factor of ten.

pIC50: −log10 of the molar value. Bounds are passed on as bounds.

What all share (conditions): pyramidal neuron
Assay [1] can be described thus: Ability to directly depolarize CA1 pyramidal neurons of rat hyppocampal slices before exposure to quisqualic acid. In kind it is functional, cell-based. In short, it runs like this:
(§1)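 Transverse hippocampal slices (500 μM as printed) from 25-60 day old male Sprague-Dawley rats, preincubated 20-30 min in high Mg2+/low Ca2+ medium, held at 28 °C. Submerged in microperfusion chamber at 34 °C, 95% O2/5% CO2. Schaffer collateral stimulation, stratum radiatum recording of peak field potential amplitude. IC50 (50% inhibition) interpolated from concentration-response data, mean of four experiments; measured before and after 5 min 20 μM quisqualic acid, then after 10 min 2 mM L-α-AA reversal.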

A short description of assay [2]: Sensitization of CA1 pyramidal neurons to depolarizations by L-AP6 after exposure to quisqualic acid. In kind it is functional, cell-based, Rattus norvegicus.
Assay [3] is described as follows: Sensitization of CA1 pyramidal neurons to depolarizations by L-AP6 before exposure to quisqualic acid. In kind it is functional, cell-based, Rattus norvegicus. In short, it runs like this:
(§2)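 Rat (male Sprague-Dawley, 25-60 days) hippocampal slices, submerged, 34 °C, 95% O2/5% CO2; Schaffer collateral stimulation with stratum radiatum CA1 field potential recording. L-AP6 IC50 for 50% inhibition of peak amplitude interpolated from concentration-response curves, mean of four experiments; determined before and after slice exposure to sensitizing agent in place of quisqualic acid, then after 2 mM L-α-AA reversal.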

Assay [4] can be described thus: Ability to directly depolarize CA1 pyramidal neurons of rat hyppocampal slices after exposure to quisqualic acid. In kind it is functional, cell-based. In short, it runs like this: as §1
A short description of assay [5]: Sensitization of CA1 pyramidal neurons to depolarizations by L-AP6 after reversal with L-alpha-AA. In kind it is functional, cell-based, Rattus norvegicus. In short, it runs like this:
as §2

The nature of assay [6]: Ability to directly depolarize CA1 pyramidal neurons of rat hyppocampal slices after reversal with L-alpha-AA. The assay is classed as functional, cell-based. In short, it runs like this: as §1
Assay [7] in a line: sensitization of CA1 pyramidal neurons by 2 to depolarizations by L-AP4, L-AP5 and L-AP6 after reversal with L-alpha-AA. In kind it is functional, cell-based, Rattus norvegicus. The essentials:
(§3)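 Rat hippocampal slices were submerged at 34 °C under 95% O2/5% CO2. Stimulating and recording electrodes sat in CA1 stratum radiatum to record extracellular synaptic field potentials. IC50 of L-AP4, L-AP5 and L-AP6 was measured three times: before, after 20 min exposure to 20 mM test compound in place of quisqualic acid, and after 20 min 2 mM L-α-AA.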

Assay [8] can be described thus: sensitization of CA1 pyramidal neurons by 2 to depolarizations by L-AP4, L-AP5 and L-AP6 before exposure to quisqualic acid. In kind it is functional, cell-based, Rattus norvegicus. In short, it runs like this: as §3
The nature of assay [9]: sensitization of CA1 pyramidal neurons by 2 to depolarizations by L-AP4,L-AP5 and L-AP6 after exposure to quisqualic acid. In kind it is functional, cell-based, Rattus norvegicus. In short, it runs like this:
as §3

A short description of assay [10]: ability to directly depolarize CA1 pyramidal neurons of rat hyppocampal slices after exposure to quisqualic acid. The assay is classed as functional, cell-based. The essentials: (§4)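 Transverse hippocampal slices from 25-60 day old male Sprague-Dawley rats, preincubated 20-30 min in high Mg2+/low Ca2+ medium. Submerged at 34 °C under 95% O2/5% CO2. Schaffer collaterals stimulated; field potential peak amplitude recorded in CA1 stratum radiatum. Concentration-response curves run before, after 5 min 20 μM quisqualic acid, and after 10 min 2 mM L-α-AA reversal. IC50 interpolated; mean of four experiments.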

A short description of assay [11]: ability to directly depolarize CA1 pyramidal neurons of rat hyppocampal slices after reversal with L-alpha-AA. The assay is classed as functional, cell-based. The essentials: as §4
Assay [12] in a line: ability to directly depolarize CA1 pyramidal neurons of rat hyppocampal slices before exposure to quisqualic acid. The assay is classed as functional, cell-based. The essentials: as §4
Assay [13] is described as follows: sensitization of CA1 pyramidal neurons to depolarizations by L-AP6 after exposure to quisqualic acid. The assay is classed as functional, cell-based, Rattus norvegicus. In short, it runs like this: (§5)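 Male Sprague-Dawley rat (25-60 day) hippocampal slices were perfused at 34 °C. Schaffer collaterals were stimulated with field potential recording in CA1 stratum radiatum. L-AP6 concentration-response curves were run before and after exposure to test compound substituted for quisqualic acid, then after 10 min 2 mM L-α-AA. IC50 for 50% peak-amplitude inhibition was interpolated.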

A short description of assay [14]: sensitization of CA1 pyramidal neurons to depolarizations by L-AP6 after reversal with L-alpha-AA. In kind it is functional, cell-based, Rattus norvegicus. In short, it runs like this: as §5
Assay [15] in a line: sensitization of CA1 pyramidal neurons to depolarizations by L-AP6 before exposure to quisqualic acid. The assay is classed as functional, cell-based, Rattus norvegicus. The essentials: as §5

As for `O=C(O)[C@@H]1C[C@H](n2oc(=O)[nH]c2=O)CN1`, the negative logarithm of the IC50 (pIC50) was 4.82 in assay [1], less than 2.00 in assay [2], less than 2.00 in assay [3] and 4.85 in assay [4].
`O=C(O)[C@@H]1C[C@@H](n2oc(=O)[nH]c2=O)CN1`: the negative-log IC50 (pIC50) in [1] was 3.00; in [2], 3.11; in assay [5], less than 2.00; in assay [3], less than 2.00; in assay [4], 3.28; in assay [6], 2.96.
Consider `O=C(O)CCn1oc(=O)[nH]c1=O`, for which the pIC50 in [1], in [2], in [3] and in [4] was less than 2.00 in each case.
In the case of `N[C@@H](CCP(=O)(O)O)C(=O)O`, the negative logarithm of the IC50 (pIC50) was 2.77 in [7], 2.82 in assay [8] and 3.59 in [9].
Turning to `NCCn1oc(=O)[nH]c1=O`, the pIC50 is 2.27 in assay [1], less than 2.00 in assay [2], less than 2.00 in assay [3] and 2.42 in assay [4].
With `NC(CCCP(=O)(O)O)C(=O)O` (centres undefined), the pIC50 in [7] was 2.66; in assay [8], 2.64; in [9], 3.51.
Consider `N[C@@H](Cn1oc(=O)[nH]c1=O)C(=O)O` [QUISQUALATE], for which the pIC50 in assay [10] was 5.40; in assay [11] it was 4.59; in assay [12], 5.15; in assay [13], 4.40; in [14] it was 2.72; in assay [15], less than 2.00.
In the case of `N[C@@H](CCn1oc(=O)[nH]c1=O)C(=O)O`, the pIC50 in assay [10] was 5.26; in assay [11] it was 4.70; in assay [12], 5.01; in assay [13] it was 3.77; in assay [14], 1.92; in assay [15], 1.96.
For `NC(CCCCP(=O)(O)O)C(=O)O` (centres undefined), the pIC50 in [7] is 1.92; in [8] it was 1.96; in [13], 3.77.
